Active and inactive are the calls of the source. The calls are words filed in the database; no cut-off is given here.
Key:
[1] = Cytotoxicity against human HPLF cells; format: cell-based
In short: (§1)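 CC50 is the concentration killing 50% of cells, tested up to a highest concentration of 400 μM. Each value is the average of two independent determinations.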

CCRF-CEM [2] = test: Cytotoxicity against human CEM cells after 72 hrs; format: functional, cell-based
In short: (§2)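 Human transformed T-lymphocytes exposed to a range of compound concentrations at 37 °C for 72 h. IC50 is the concentration giving 50% inhibition of cell growth.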

[3] = Cytotoxicity against human HPC cells; format: cell-based; in short: as §1
HSC-4 = test: Cytotoxicity against human HSC4 cells; format: functional; in short: as §1
HL-60 [4] = test: Cytotoxicity against human HL60 cells; format: functional; in short: as §1
[5] = Cytotoxicity against human Molt4/C8 cells after 72 hrs; format: functional, cell-based; conditions: MOLT-4, 72 h; in short: as §2
[6] = Cytotoxicity against human HGF cells; format: cell-based; in short: as §1
L1210 [7] = test: Cytotoxicity against mouse L1210 cells after 48 hrs; conditions: L1210, 48 h
HSC-2 [8] = test: Cytotoxicity against human HSC2 cells; format: functional; in short: as §1
SR = test: Cytotoxicity against human SR cells; format: cell-based
In short: (§3)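 Part of a human tumour cell line panel screen run by a literature procedure with compounds at 10−8–10−4 M. GI50 is the concentration giving 50% growth inhibition. Where 50% inhibition was not reached at 100 μM, 100 μM was used as the value.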

K562 = test: Cytotoxicity against human K562 cells; format: functional, cell-based; in short: as §3
CCRF-CEM [9] = test: Cytotoxicity against human CCRF-CEM cells; format: functional, cell-based; in short: as §3
RPMI-8226 = test: Cytotoxicity against human RPMI8226 cells; format: functional, cell-based; in short: as §3
L1210 [10] = test: Cytotoxicity against mouse L1210 cells after 72 hrs; format: functional, cell-based; conditions: L1210, 72 h
HL-60 [11] = test: Induction of apoptosis in human HL60 cells after 6 hrs; format: functional, cell-based
In short: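 Apoptosis read out as DNA fragmentation. 5 × 10^5 cells were incubated for 6 h with 0.5, 1, 2, 4, 8 or 16 μM compound. DNA was run alongside a molecular weight marker and scored for an internucleosomal ladder versus a smear. The experiment was repeated.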

HL-60 [12] = test: Induction of apoptosis assessed as activation of caspase 9 activity in human HL60 cells after 4 hrs; format: functional, cell-based
In short: (§4)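 Caspase activation measured in neoplastic cells seeded at 4 × 10^4 cells and incubated with compound for 4 h. Each value is the mean of two or three experiments.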

HL-60 [13] = test: Induction of apoptosis assessed as activation of caspase 3 activity in human HL60 cells after 4 hrs; format: functional, cell-based; in short: as §4
HL-60 [14] = test: Induction of apoptosis assessed as activation of caspase 8 activity in human HL60 cells after 4 hrs; format: functional, cell-based; in short: as §4
HSC-2 [15] = test: Induction of apoptosis assessed as activation of caspase 3 activity in human HSC2 cells after 4 hrs; format: functional, cell-based; in short: as §4

Compound `C=C(CN(C)C)C(=O)c1ccc([N+](=O)[O-])cc1` has a CC50 [1] of 26 µM, an IC50 (CCRF-CEM [2]) of 7.91 µM and a CC50 [3] of 30 µM. The CC50 (HSC-4) was 19 µM, the CC50 (HL-60 [4]) was 1.6 µM and the IC50 [5] was 8.95 µM. The CC50 [6] was 19.3 µM, the IC50 (L1210 [7]) was 8.61 µM and the CC50 (HSC-2 [8]) was 8.2 µM.
With `CN(C)CC(CO)C(=O)c1ccc(Cl)cc1` (configuration not stated) the CC50 [1] was 12 µM, the IC50 (CCRF-CEM [2]) was 33.1 µM and the IC50 (SR) was 0.63 µM. For the same compound, the CC50 [3] was 5.4 µM, the CC50 (HSC-4) was 8 µM and the IC50 (K562) was 0.33 µM. For the same compound, the CC50 (HL-60 [4]) was < 3.1 µM, the IC50 (CCRF-CEM [9]) was 0.32 µM and the IC50 [5] was 30.9 µM. It also gave a CC50 [6] of 5.8 µM, an IC50 (L1210 [7]) of 22 µM and a CC50 (HSC-2 [8]) of 6 µM.
With `COc1ccc(C(=O)C(CO)CN(C)C)cc1` (configuration not stated) the CC50 [1] was 4.9 µM, the IC50 (CCRF-CEM [2]) was 1.15 µM and the CC50 [3] was 5.3 µM. The CC50 (HSC-4) was 5.2 µM, the IC50 (K562) was 0.49 µM and the CC50 (HL-60 [4]) was 0.46 µM. For the same compound, the IC50 [5] was 4.9 µM, the CC50 [6] was 4 µM and the IC50 (RPMI-8226) was 20 µM. For the same compound, the IC50 (L1210 [7]) was 1.57 µM and the CC50 (HSC-2 [8]) was 2.5 µM.
`C=C(CN(C)C)C(=O)c1ccc(C)cc1` gave a CC50 [1] of 8.1 µM, an IC50 (CCRF-CEM [2]) of 11.4 µM and a CC50 [3] of 6.9 µM. The CC50 (HSC-4) was 7.6 µM, the CC50 (HL-60 [4]) was 0.45 µM and the IC50 [5] was 35.5 µM. For the same compound, the CC50 [6] was 6.1 µM, the IC50 (L1210 [7]) was 11.1 µM and the CC50 (HSC-2 [8]) was 3.4 µM.
`C=C(CN(C)C)C(=O)c1ccccc1` gave an IC50 (L1210 [10]) of 52.2 µM, a CC50 [1] of 52 µM and an IC50 (CCRF-CEM [2]) of 65.6 µM. For the same compound, the IC50 (SR) was 0.55 µM, the CC50 [3] was 31 µM and the CC50 (HSC-4) was 33 µM. The IC50 (K562) was 2.19 µM, the CC50 (HL-60 [4]) was 12 µM and the IC50 (CCRF-CEM [9]) was 0.4 µM. It also gave an IC50 [5] of 146 µM, a CC50 [6] of 26 µM and an IC50 (RPMI-8226) of 1.91 µM. For the same compound, the CC50 (HSC-2 [8]) was 29 µM.
For `CN(C)CC(CSCCO)C(=O)c1ccc([N+](=O)[O-])cc1` (configuration not stated), the CC50 [1] was 400 µM, the IC50 (CCRF-CEM [2]) was > 500 µM and the IC50 (SR) was > 100 µM. The CC50 [3] was 400 µM, the CC50 (HSC-4) was 264 µM and the IC50 (K562) was > 100 µM. For the same compound, the CC50 (HL-60 [4]) was 353 µM, the IC50 (CCRF-CEM [9]) was > 100 µM and the IC50 [5] was > 500 µM. The CC50 [6] was 390 µM, the IC50 (RPMI-8226) was 38 µM and the IC50 (L1210 [7]) was > 500 µM. It also gave a CC50 (HSC-2 [8]) of 165 µM.
For `C=C(CN(C)C)C(=O)c1ccc(Cl)cc1`, the CC50 [1] was 9.2 µM, the IC50 (CCRF-CEM [2]) was 32.6 µM and the IC50 (SR) was 3.98 µM. For the same compound, the CC50 [3] was 6 µM, the CC50 (HSC-4) was 6.4 µM and the IC50 (K562) was 3.47 µM. The CC50 (HL-60 [4]) was < 3.1 µM, the IC50 (CCRF-CEM [9]) was 3.31 µM and the IC50 [5] was 30.2 µM. It also gave a CC50 [6] of 6.1 µM, an IC50 (L1210 [7]) of 26.5 µM and a CC50 (HSC-2 [8]) of 5.1 µM.
For `CN(C)CC(CO)C(=O)c1ccc([N+](=O)[O-])cc1` (configuration not stated), the CC50 [1] was 176 µM, the IC50 (CCRF-CEM [2]) was 12.2 µM and the CC50 [3] was 227 µM. It also gave a CC50 (HSC-4) of 99 µM, a CC50 (HL-60 [4]) of 35 µM and an IC50 [5] of 36.8 µM. For the same compound, the CC50 [6] was 271 µM, the IC50 (L1210 [7]) was 42.6 µM and the CC50 (HSC-2 [8]) was 73 µM.
With `Cc1ccc(C(=O)C(CO)CN(C)C)cc1` (configuration not stated) the CC50 [1] was 9.8 µM, the IC50 (CCRF-CEM [2]) was 8.22 µM and the CC50 [3] was 5.7 µM. For the same compound, the CC50 (HSC-4) was 5.8 µM, the CC50 (HL-60 [4]) was < 3.1 µM and the IC50 [5] was 21 µM. For the same compound, the CC50 [6] was 4.9 µM, the IC50 (L1210 [7]) was 6.55 µM and the CC50 (HSC-2 [8]) was 6.3 µM.
In the case of `N[C@@H](Cc1ccc(N(CCCl)CCCl)cc1)C(=O)O` [MELPHALAN], the CC50 [1] is reported as > 200 µM, the CC50 [3] is reported as > 200 µM and the CC50 (HSC-4) is reported as 81 µM. The CC50 (HL-60 [4]) was 6 µM, the IC50 (CCRF-CEM [9]) was 6.17 µM and the CC50 [6] was > 200 µM. It also gave an IC50 (RPMI-8226) of 66.1 µM and a CC50 (HSC-2 [8]) of 35 µM.
Compound `C=C(CN(C)C)C(=O)c1ccc(OC)cc1` has an IC50 (L1210 [10]) of 5.08 µM, a CC50 [1] of 9.2 µM and an IC50 (CCRF-CEM [2]) of 10.6 µM. The IC50 (SR) was 14.5 µM, the Activity (HL-60 [11]) was “Active” and the Activity (HL-60 [12]) was “Active”. For the same compound, the Activity (HL-60 [13]) was “Active”, the CC50 [3] was 5.1 µM and the CC50 (HSC-4) was 6.1 µM. For the same compound, the IC50 (K562) was 1.05 µM, the CC50 (HL-60 [4]) was < 3.4 µM and the IC50 (CCRF-CEM [9]) was 0.37 µM. For the same compound, the Activity (HL-60 [14]) was “Active”, the IC50 [5] was 21.3 µM and the CC50 [6] was 6.8 µM. The IC50 (RPMI-8226) was 21.4 µM, the CC50 (HSC-2 [8]) was 5.9 µM and the Activity (HSC-2 [15]) was “Active”.
In the case of `CN(C)CC(CO)C(=O)c1ccccc1` (configuration not stated), the CC50 [1] is reported as 5.2 µM, the IC50 (CCRF-CEM [2]) is reported as 1.42 µM and the CC50 [3] is reported as 5.5 µM. It also gave a CC50 (HSC-4) of 6.5 µM, a CC50 (HL-60 [4]) of 0.41 µM and an IC50 [5] of 5.84 µM. For the same compound, the CC50 [6] was 4.4 µM, the IC50 (L1210 [7]) was 1.65 µM and the CC50 (HSC-2 [8]) was 5.2 µM.
